Converted amounts (≈) assume the structure as drawn. The source made the active and inactive calls. The calls are words filed in the database; no cut-off is given here.
Assays:
Rattus norvegicus [1] = experiment: Antiischemic activity in Sprague-Dawley rat assessed as reduction in middle cerebral artery occlusion-induced inflammatory infiltrates in brain at 340 mg/kg administered via gavage for 7 days prior to middle cerebral artery occlusion-challenge measured after 24 hrs by microscopic analysis; format: functional, organism-based; design: dose 340 mg/kg
Summary of the method: (§1)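 Male SD rats (280−320 g), n = 12 per group, dosed by gavage daily for 7 days in 0.5% CMC-Na vehicle. Sham animals received vehicle only. Two hours after the last dose, rats were anesthetized with chloral hydrate (300 mg/kg ip) and given MCAO for 2 h, then reperfused. Body temperature was held at 37 °C. All endpoints were read at 24 h post reperfusion.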

Rattus norvegicus [2] = experiment: Antiischemic activity in Sprague-Dawley rat assessed as reduction in middle cerebral artery occlusion-induced necrosis in neurons at 340 mg/kg administered via gavage for 7 days prior to middle cerebral artery occlusion-challenge measured after 24 hrs by microscopic analysis; format: functional, organism-based; design: dose 340 mg/kg; summary of the method: as §1
Rattus norvegicus [3] = experiment: (§2) Antiischemic activity in Sprague-Dawley rat assessed as reduction in middle cerebral artery occlusion-induced water content in brain at 340 mg/kg administered via gavage for 7 days prior to middle cerebral artery occlusion-challenge measured after 24 hrs relative to control; format: functional, organism-based; design: dose 340 mg/kg; summary of the method: as §1
Rattus norvegicus [4] = experiment: Antiischemic activity in Sprague-Dawley rat assessed as reduction in middle cerebral artery occlusion-induced neurological deficit scores at 340 mg/kg administered via gavage for 7 days prior to middle cerebral artery occlusion-challenge measured after 24 hrs relative to control; format: functional, organism-based; design: dose 340 mg/kg; summary of the method: as §1
Rattus norvegicus [5] = experiment: as §2, with “infarct size” for “water content”, “80” for “340”, “hrs by triphenyltetrazolium chloride assay” for “hrs”; format: functional, organism-based; design: dose 80 mg/kg; summary of the method: as §1
Rattus norvegicus [6] = experiment: Antiischemic activity in Sprague-Dawley rat assessed as reduction in middle cerebral artery occlusion-induced neurological deficit scores at 80 mg/kg administered via gavage for 7 days prior to middle cerebral artery occlusion-challenge measured after 24 hrs relative to control; format: functional, organism-based; design: dose 80 mg/kg; summary of the method: as §1
[7] = Plasma concentration in ICR mouse at 680 mg/kg, po after 8 hrs by HPLC analysis; format: ADME, organism-based; design: dose 680 mg/kg, route oral
Summary of the method: (§3)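 Male ICR mice (30−35 g), n = 6 per time point, were given a single 680 mg/kg gavage dose and sacrificed at 0.5, 1, 2, 4 and 8 h. Brains were rinsed, weighed and homogenized in 3 volumes of saline. Plasma and homogenate were precipitated with 3 volumes of acetonitrile.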

[8] = Plasma concentration in ICR mouse at 680 mg/kg, po after 1 hrs by HPLC analysis; format: ADME, organism-based; design: dose 680 mg/kg, route oral; summary of the method: as §3
[9] = Plasma concentration in ICR mouse at 680 mg/kg, po after 0.5 hrs by HPLC analysis; format: ADME, organism-based; design: dose 680 mg/kg, route oral; summary of the method: as §3
[10] = Biodistribution in ICR mouse brain at 680 mg/kg, po after 4 hrs by HPLC analysis; format: ADME, organism-based; design: dose 680 mg/kg, route oral; conditions: read-out: Drug uptake; summary of the method: as §3
[11] = Biodistribution in ICR mouse brain at 680 mg/kg, po after 0.5 hrs by HPLC analysis; format: ADME, organism-based; design: dose 680 mg/kg, route oral; conditions: read-out: Drug uptake; summary of the method: as §3
[12] = Aqueous solubility of the compound after 5 hrs by UV-spectrophotometric analysis; format: physicochemical; conditions: water
Rattus norvegicus [13] = experiment: Antithrombotic activity in Sprague-Dawley rat assessed as reduction in arteriovenous shunt-induced dry thrombus weight at 80 mg/kg, administered via gavage for 7 days prior to arteriovenous shunt-challenge measured up to 15 mins relative to control; format: functional, organism-based; design: dose 80 mg/kg
Summary of the method: (§4)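 Male SD rats (250−280 g), n = 12 per group, dosed by gavage daily for 7 days in 0.5% CMC-Na. Two hours after the last dose, rats were anesthetized with chloral hydrate (300 mg/kg ip). A saline-filled 14 cm polyethylene catheter holding a 6 cm silk thread linked the left jugular vein and right carotid artery for 15 min. The thrombus was then weighed wet and dry. Results are mean ± SD, analysed by ANOVA/Tukey.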

Rattus norvegicus [14] = experiment: Antithrombotic activity in Sprague-Dawley rat assessed as reduction in arteriovenous shunt-induced wet thrombus weight at 80 mg/kg, administered via gavage for 7 days prior to arteriovenous shunt-challenge measured up to 15 mins relative to control; format: functional, organism-based; design: dose 80 mg/kg; summary of the method: as §4
Mus musculus [15] = experiment: Antithrombotic activity in Swiss ICR mouse assessed as inhibition of collagen/adrenaline-induced acute systemic vascular thromboembolism at 680 mg/kg, po administered for 7 days prior to collagen/adrenaline-challenge measured up to 15 mins relative to control; format: functional, organism-based; design: dose 680 mg/kg
Summary of the method: (§5)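 Male Swiss ICR mice (30−35 g), n = 15 per group, dosed by gavage daily for 7 days in DMSO vehicle. Two hours after the last dose, mice received collagen (0.21 mg/kg) plus adrenaline (44.5 μg/kg) iv. Survival was monitored for 15 min and reported as % surviving.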

Mus musculus [16] = experiment: Antithrombotic activity in Swiss ICR mouse assessed as inhibition of collagen/adrenaline-induced acute systemic vascular thromboembolism at 160 mg/kg, po administered for 7 days prior to collagen/adrenaline-challenge measured up to 15 mins relative to control; format: functional, organism-based; design: dose 160 mg/kg; summary of the method: as §5
[17] = Stability in artificial intestinal juice assessed as compound remaining at pH 6.8 after 1 hr by HPLC analysis; format: physicochemical; conditions: simulated gi fluid, pH 6.8, 1 h
[18] = Stability in artificial intestinal juice assessed as compound remaining at pH 6.8 after 2 hr by HPLC analysis; format: physicochemical; conditions: simulated gi fluid, pH 6.8, 2 h
[19] = Stability in artificial intestinal juice assessed as compound remaining at pH 6.8 measured immediately by HPLC analysis; format: physicochemical; conditions: simulated gi fluid
[20] = Stability in artificial gastric juice assessed as compound remaining at pH 1.5 after 4 hr by HPLC analysis; format: physicochemical; conditions: simulated gi fluid, pH 1.5, 4 h
[21] = Stability in artificial gastric juice assessed as compound remaining at pH 1.5 after 1 hr by HPLC analysis; format: physicochemical; conditions: simulated gi fluid, pH 1.5, 1 h
[22] = Stability in artificial gastric juice assessed as compound remaining at pH 1.5 after 2 hr by HPLC analysis; format: physicochemical; conditions: simulated gi fluid, pH 1.5, 2 h
[23] = Stability in artificial gastric juice assessed as compound remaining at pH 1.5 measured immediately by HPLC analysis; format: physicochemical; conditions: simulated gi fluid
Platelet = experiment: Antiplatelet aggregation activity in rabbit platelets assessed as inhibition of ADP-induced platelet aggregation at 0.1 mM incubated for 5 mins prior to ADP-challenge measured within 5 mins by turbidimetric analysis; format: functional, cell-based; conditions: Oryctolagus cuniculus
Summary of the method: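 Rabbit carotid blood was citrated (3.8%, 9:1). PRP was adjusted with PPP to 400−450 × 10⁹ platelets/L. PRP was preincubated with compound or DMSO for 5 min at 37 °C, then aggregation was induced with ADP at 10 μM. Maximum aggregation rate was recorded over 5 min using Born's turbidimetry. Inhibition % was calculated versus vehicle; n = 6, mean ± SD.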

[24] = Antiplatelet aggregation activity in rabbit platelets assessed as inhibition of arachidonic acid-induced platelet aggregation incubated for 5 mins prior to arachidonic acid-challenge measured within 5 mins by Born's turbidimetric analysis; format: functional, cell-based; conditions: Oryctolagus cuniculus
Summary of the method: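 Rabbit citrated PRP was adjusted to 400−450 × 10⁹ platelets/L and preincubated for 5 min at 37 °C with vehicle DMSO or compound at 0.1−1.6 mM (at least five concentrations). Aggregation was induced with arachidonic acid (0.33 mM, per the methods text). Maximum aggregation rate was recorded over 5 min by Born's turbidimetry, and IC₅₀ was derived from inhibition versus vehicle (mean ± SD).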

[25] = Antiplatelet aggregation activity in rabbit platelets assessed as inhibition of ADP-induced platelet aggregation incubated for 5 mins prior to ADP-challenge measured within 5 mins by Born's turbidimetric analysis; format: functional, cell-based; conditions: Oryctolagus cuniculus

CCCC[C@H](OC(=O)CN1CCN(C)CC1)c1ccccc1C(=O)O[C@H]1CO[C@H]2[C@@H]1OC[C@H]2OC(=O)c1ccccc1[C@H](CCCC)OC(=O)CN1CCN(C)CC1
Activity (Rattus norvegicus [1]): Active
Activity (Rattus norvegicus [2]): Active
Activity (Rattus norvegicus [3]): Active
Activity (Rattus norvegicus [4]): Active
Activity (Rattus norvegicus [5]): Active
Activity (Rattus norvegicus [6]): Active
concentration at 8 h [7]: 69.7 ng/mL
concentration at 1 h [8]: 241 ng/mL
concentration at 0.5 h [9]: 320 ng/mL
concentration at 4 h [10]: 54.3 ng/mL
concentration at 0.5 h [11]: 408 ng/mL
solubility at 5 h [12]: 11.2 mg/mL (≈ 13.9 mM)
Activity (Rattus norvegicus [13]): Active
Activity (Rattus norvegicus [14]): Active
Activity (Mus musculus [15]): Active
Activity (Mus musculus [16]): Active
Stability [17]: 4.86 µM
Stability [18]: 5.04 µM
Stability [19]: 4.97 µM
Stability [20]: 4.79 µM
Stability [21]: 4.89 µM
Stability [22]: 5 µM
Stability [23]: 4.92 µM
inhibition (Platelet): Active
IC50 [24]: 50 µM
IC50 [25]: 70 µM
